In assay [1] the target is T1, 80S Ribosome (Homo sapiens) (UniProt P08865+P42677+P62753+P15880+P23396+P61247+P62701+P22090+P46782+P62081+P62241+P46781+P46783+P62280+P25398+P62277+P62263+P62841+P62244+P62249+P08708+P62269+P39019+P60866+P63220+P62266+P62847+P62851+P62854+P62979+P62857+P62273+P62861+P39023+P36578+P46777+Q02878+P18124+P62424+P62917+P32969+P27635+P62906+P62913+P30050+P26373+P40429+P50914+P61313+P18621+Q07020+Q02543+P84098+P46778+P35268+P62829+P62750+P83731+P61254+P61353+P46776+P46779+P47914+P62888+P62899+P62910+P49207+P42766+P18077+Q9Y3U8+P83881+P61927+P61513+P63173+P62891+P62945+P05388+P05386). Kind of assay: Binding affinity to RPS2 in human NCI-H358 cells at 1 uM by mass spectrometry based pull down assay. Type of assay: cell-based.

The target of assay [2] is Bifunctional 3'-phosphoadenosine 5'-phosphosulfate synthase 2 (Homo sapiens) (UniProt O95340). Kind of assay: Binding affinity to PAPSS2 in human NCI-H23 cells at 1 uM by mass spectrometry based pull down assay. Type of assay: cell-based.
Sequence of Bifunctional 3'-phosphoadenosine 5'-phosphosulfate synthase 2 (Homo sapiens) (O95340 whole entry): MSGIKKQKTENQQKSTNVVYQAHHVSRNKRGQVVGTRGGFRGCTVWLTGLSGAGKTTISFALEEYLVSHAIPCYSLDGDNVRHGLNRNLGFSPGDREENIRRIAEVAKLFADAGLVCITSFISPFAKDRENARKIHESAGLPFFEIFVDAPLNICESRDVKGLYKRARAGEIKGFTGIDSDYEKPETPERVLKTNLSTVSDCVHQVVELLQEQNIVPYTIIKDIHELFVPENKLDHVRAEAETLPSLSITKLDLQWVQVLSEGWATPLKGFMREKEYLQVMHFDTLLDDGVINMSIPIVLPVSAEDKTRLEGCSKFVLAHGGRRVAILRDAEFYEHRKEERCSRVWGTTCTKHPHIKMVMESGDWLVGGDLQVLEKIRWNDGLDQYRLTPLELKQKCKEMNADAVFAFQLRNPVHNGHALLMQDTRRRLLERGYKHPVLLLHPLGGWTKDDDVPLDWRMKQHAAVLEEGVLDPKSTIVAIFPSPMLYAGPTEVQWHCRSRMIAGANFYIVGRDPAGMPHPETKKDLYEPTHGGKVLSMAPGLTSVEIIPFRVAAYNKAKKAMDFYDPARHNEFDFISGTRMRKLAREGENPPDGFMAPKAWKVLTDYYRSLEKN
Assay [3] deals with Interleukin-1 receptor-associated kinase 1 (Homo sapiens) (UniProt P51617). Kind of assay: Binding affinity to IRAK1 in human NCI-H23 cells at 1 uM by mass spectrometry based pull down assay. Type of assay: cell-based.
Sequence of Interleukin-1 receptor-associated kinase 1 (Homo sapiens) (P51617 whole entry, looked up): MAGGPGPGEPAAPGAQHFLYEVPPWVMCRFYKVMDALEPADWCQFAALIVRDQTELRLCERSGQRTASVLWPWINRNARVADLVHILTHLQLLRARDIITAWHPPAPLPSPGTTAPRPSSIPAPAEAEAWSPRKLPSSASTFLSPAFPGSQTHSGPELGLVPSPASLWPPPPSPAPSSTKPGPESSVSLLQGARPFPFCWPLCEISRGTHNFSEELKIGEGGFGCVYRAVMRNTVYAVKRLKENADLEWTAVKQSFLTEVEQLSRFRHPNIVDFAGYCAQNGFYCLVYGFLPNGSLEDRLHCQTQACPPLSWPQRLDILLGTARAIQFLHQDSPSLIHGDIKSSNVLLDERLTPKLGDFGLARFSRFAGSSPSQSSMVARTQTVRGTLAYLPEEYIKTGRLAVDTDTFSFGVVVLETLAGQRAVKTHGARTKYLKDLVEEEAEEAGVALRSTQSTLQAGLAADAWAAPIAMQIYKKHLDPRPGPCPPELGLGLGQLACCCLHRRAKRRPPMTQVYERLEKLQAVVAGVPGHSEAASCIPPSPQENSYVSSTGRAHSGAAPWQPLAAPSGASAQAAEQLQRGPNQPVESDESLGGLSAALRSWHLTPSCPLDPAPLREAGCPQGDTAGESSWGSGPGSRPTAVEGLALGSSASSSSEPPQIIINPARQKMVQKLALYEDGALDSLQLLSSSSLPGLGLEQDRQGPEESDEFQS
Assay [4] concerns the target Proteasome activator complex subunit 3 (Homo sapiens) (UniProt P61289). Kind of assay: Binding affinity to PSME3 in human NCI-H23 cells at 1 uM by mass spectrometry based pull down assay. The format is cell-based.
Assay [5] deals with MAP kinase-activated protein kinase 5 (Homo sapiens) (UniProt Q8IW41). Kind of assay: Binding affinity to MAPKAPK5 in human NCI-H23 cells at 1 uM by mass spectrometry based pull down assay. Type of assay: cell-based.
Sequence of MAP kinase-activated protein kinase 5 (Homo sapiens) (Q8IW41 whole entry): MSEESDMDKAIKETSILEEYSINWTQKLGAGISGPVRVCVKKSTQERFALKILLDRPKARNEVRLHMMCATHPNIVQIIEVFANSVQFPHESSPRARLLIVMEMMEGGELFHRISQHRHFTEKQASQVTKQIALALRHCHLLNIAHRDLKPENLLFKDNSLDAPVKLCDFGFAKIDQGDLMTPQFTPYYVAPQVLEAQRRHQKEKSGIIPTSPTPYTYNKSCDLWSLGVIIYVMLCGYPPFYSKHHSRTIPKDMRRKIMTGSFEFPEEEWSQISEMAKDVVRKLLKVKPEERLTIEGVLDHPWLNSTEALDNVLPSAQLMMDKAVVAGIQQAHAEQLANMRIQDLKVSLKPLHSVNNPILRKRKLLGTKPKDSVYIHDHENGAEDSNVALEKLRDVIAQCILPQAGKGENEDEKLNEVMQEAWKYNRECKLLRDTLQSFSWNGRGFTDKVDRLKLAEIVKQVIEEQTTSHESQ
Assay [6] concerns the target DnaJ homolog subfamily B member 6 (Homo sapiens) (UniProt O75190). Kind of assay: Binding affinity to DNAJB6 in human NCI-H23 cells at 1 uM by mass spectrometry based pull down assay. The format is cell-based.
Assay [7] deals with Importin-5 (Homo sapiens) (UniProt O00410). Kind of assay: Binding affinity to IPO5 in human NCI-H358 cells at 1 uM by mass spectrometry based pull down assay. The format is cell-based.
In another assay the target is Plectin (Homo sapiens) (UniProt Q15149). Kind of assay: Binding affinity to PLEC in human NCI-H358 cells at 1 uM by mass spectrometry based pull down assay. The format is cell-based.
The target of assay [8] is Trifunctional enzyme subunit alpha, mitochondrial (Homo sapiens) (UniProt P40939). Kind of assay: Binding affinity to HADHA in human NCI-H358 cells at 1 uM by mass spectrometry based pull down assay. Type of assay: cell-based.
For assay [9], the target named is RuvB-like 2 (Homo sapiens) (UniProt Q9Y230). Kind of assay: Binding affinity to RUVBL2 in human NCI-H358 cells at 1 uM by mass spectrometry based pull down assay. Type of assay: cell-based.
The next assay concerns the target Caprin-1 (Homo sapiens) (UniProt Q14444). Kind of assay: Binding affinity to CAPRIN1 in human NCI-H358 cells at 1 uM by mass spectrometry based pull down assay. The format is cell-based.
The target in assay [10] is T1, 80S Ribosome (Homo sapiens). Kind of assay: Binding affinity to RPL10A in human NCI-H358 cells at 1 uM by mass spectrometry based pull down assay. The format is cell-based.
The target of assay [11] is Phosphoinositide 3-kinase regulatory subunit 4 (Homo sapiens) (UniProt Q99570). Kind of assay: Binding affinity to PIK3R4 in human NCI-H358 cells at 1 uM by mass spectrometry based pull down assay. The format is cell-based.
Assay [12] concerns the target HCLS1-associated protein X-1 (Homo sapiens) (UniProt O00165). Kind of assay: Binding affinity to HAX1 in human NCI-H358 cells at 1 uM by mass spectrometry based pull down assay. The format is cell-based.
The target of assay [13] is Monofunctional C1-tetrahydrofolate synthase, mitochondrial (Homo sapiens) (UniProt Q6UB35). Kind of assay: Binding affinity to MTHFD1L in human NCI-H23 cells at 1 uM by mass spectrometry based pull down assay. Type of assay: cell-based.
Sequence of Monofunctional C1-tetrahydrofolate synthase, mitochondrial (Homo sapiens) (Q6UB35 whole entry): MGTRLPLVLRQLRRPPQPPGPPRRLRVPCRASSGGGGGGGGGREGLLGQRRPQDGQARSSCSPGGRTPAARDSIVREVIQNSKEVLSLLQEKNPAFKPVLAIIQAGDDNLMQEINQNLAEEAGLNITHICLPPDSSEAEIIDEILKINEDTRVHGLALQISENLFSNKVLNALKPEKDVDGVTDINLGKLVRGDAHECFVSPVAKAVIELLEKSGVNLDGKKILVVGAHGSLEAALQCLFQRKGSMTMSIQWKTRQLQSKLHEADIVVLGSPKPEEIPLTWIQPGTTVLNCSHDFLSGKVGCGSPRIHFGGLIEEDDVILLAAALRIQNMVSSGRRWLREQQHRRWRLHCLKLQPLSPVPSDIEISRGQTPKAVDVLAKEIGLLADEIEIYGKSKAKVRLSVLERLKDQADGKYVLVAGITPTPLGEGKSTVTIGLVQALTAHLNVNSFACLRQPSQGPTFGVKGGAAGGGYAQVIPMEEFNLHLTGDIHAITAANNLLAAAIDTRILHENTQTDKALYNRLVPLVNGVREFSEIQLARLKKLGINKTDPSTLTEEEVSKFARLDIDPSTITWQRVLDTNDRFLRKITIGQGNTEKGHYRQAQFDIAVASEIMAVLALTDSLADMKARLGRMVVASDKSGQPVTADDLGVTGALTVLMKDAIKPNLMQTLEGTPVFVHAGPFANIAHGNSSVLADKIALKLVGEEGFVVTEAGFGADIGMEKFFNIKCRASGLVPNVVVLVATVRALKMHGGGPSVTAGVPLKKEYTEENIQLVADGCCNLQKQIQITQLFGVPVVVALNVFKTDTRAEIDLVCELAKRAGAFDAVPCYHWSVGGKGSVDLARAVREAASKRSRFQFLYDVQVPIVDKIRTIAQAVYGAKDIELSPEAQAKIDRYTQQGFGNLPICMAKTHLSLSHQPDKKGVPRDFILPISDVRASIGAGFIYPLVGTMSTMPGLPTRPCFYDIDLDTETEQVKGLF
For assay [14], the target named is T2, Dual specificity mitogen-activated protein kinase kinase 4 (Homo sapiens) (UniProt P45985).
T2 sequence (whole entry): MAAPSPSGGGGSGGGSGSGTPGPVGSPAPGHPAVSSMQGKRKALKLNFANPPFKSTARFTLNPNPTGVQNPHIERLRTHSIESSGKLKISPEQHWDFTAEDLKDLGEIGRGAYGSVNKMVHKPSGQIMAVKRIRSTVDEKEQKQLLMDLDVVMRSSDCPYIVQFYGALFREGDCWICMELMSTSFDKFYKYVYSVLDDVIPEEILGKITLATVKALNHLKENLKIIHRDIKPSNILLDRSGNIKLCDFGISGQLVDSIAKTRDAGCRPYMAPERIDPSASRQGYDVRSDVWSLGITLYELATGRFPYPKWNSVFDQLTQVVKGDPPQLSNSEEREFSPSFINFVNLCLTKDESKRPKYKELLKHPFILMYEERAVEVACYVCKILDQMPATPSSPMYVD
Kind of assay: Binding affinity to MAP2K4 in human NCI-H23 cells at 1 uM by mass spectrometry based pull down assay. The format is cell-based.

The target of assay [15] is Signal recognition particle subunit SRP54 (Homo sapiens) (UniProt P61011). Kind of assay: Binding affinity to SRP54 in human NCI-H358 cells at 1 uM by mass spectrometry based pull down assay. The format is cell-based.
Assay [16] concerns the target Coatomer subunit beta (Homo sapiens) (UniProt P53618). Kind of assay: Binding affinity to COPB1 in human NCI-H23 cells at 1 uM by mass spectrometry based pull down assay. The format is cell-based.
For assay [17], the target named is Activin receptor type-1 (Homo sapiens) (UniProt Q04771). Kind of assay: Inhibition of human ACVR1 (188 to 509 residues) expressed in bacterial expression system assessed as enzyme activity at 1 uM by KINOMEScan assay relative to control. Also noted: scale not given: the % may be the effect or the level left. In short, it runs like this:
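In vitro ATP-site competition binding assay (KinomeScan) across a panel of 456 kinases. Compound was tested at 1 and 10 μM. The read-out is the binding inhibition score relative to control.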

The target in assay [18] is Mitogen-activated protein kinase kinase kinase 11 (Homo sapiens) (UniProt Q16584). Kind of assay: Inhibition of MLK3 in human SKCO1 cells at 1 uM after 4 hrs using biotin labeled DLKSNNILLLQPIESDDMEHK probe by mass-spectrometric analysis relative to control. The format is cell-based.

SMILES strings stand for the structures. Active and inactive are the calls of the source. No cut-off for these calls is given here.

As a reminder, the inhibition is the drop in the measured response relative to a control, in per cent.

Sequence of Coatomer subunit beta (Homo sapiens) (P53618 whole entry, the tested form may be a part): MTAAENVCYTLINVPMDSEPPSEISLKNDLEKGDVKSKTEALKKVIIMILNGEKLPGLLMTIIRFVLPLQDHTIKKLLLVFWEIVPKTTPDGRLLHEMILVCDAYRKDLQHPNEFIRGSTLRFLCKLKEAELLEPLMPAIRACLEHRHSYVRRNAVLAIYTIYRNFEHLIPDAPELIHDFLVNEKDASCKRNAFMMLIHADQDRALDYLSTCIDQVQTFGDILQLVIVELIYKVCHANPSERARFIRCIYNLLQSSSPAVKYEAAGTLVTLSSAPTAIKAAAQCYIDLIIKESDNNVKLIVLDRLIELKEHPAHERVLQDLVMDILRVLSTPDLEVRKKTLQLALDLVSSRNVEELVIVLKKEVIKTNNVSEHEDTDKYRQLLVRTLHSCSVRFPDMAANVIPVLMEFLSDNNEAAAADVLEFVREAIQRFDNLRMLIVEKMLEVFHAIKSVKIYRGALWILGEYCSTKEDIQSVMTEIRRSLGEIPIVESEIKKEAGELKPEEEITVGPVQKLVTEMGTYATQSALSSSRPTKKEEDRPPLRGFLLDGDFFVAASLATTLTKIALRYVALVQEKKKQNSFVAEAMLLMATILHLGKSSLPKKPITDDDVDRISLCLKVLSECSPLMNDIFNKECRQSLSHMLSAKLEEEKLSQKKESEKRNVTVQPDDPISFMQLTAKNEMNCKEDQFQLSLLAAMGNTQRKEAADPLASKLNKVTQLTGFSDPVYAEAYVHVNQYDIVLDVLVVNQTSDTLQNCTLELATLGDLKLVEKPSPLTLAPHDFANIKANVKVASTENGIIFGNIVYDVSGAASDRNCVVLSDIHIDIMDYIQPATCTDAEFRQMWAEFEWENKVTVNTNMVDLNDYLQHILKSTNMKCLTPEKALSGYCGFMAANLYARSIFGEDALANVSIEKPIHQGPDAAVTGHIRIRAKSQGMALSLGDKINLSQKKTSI
Sequence of Activin receptor type-1 (Homo sapiens) (Q04771 whole entry, the tested form may be a part): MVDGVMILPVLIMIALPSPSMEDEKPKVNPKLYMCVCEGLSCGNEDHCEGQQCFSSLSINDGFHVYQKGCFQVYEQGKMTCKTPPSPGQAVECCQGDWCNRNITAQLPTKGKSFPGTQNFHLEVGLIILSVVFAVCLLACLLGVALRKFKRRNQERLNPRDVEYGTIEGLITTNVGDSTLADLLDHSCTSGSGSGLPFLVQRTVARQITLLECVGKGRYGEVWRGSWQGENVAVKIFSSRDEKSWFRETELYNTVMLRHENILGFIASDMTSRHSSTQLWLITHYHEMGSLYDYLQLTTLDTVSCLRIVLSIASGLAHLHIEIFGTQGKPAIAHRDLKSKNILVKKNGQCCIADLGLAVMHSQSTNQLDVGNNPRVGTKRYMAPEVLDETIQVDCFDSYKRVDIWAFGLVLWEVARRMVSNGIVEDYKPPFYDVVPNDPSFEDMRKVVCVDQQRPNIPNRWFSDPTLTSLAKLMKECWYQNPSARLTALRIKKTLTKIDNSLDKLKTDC
Sequence of Caprin-1 (Homo sapiens) (Q14444 whole entry): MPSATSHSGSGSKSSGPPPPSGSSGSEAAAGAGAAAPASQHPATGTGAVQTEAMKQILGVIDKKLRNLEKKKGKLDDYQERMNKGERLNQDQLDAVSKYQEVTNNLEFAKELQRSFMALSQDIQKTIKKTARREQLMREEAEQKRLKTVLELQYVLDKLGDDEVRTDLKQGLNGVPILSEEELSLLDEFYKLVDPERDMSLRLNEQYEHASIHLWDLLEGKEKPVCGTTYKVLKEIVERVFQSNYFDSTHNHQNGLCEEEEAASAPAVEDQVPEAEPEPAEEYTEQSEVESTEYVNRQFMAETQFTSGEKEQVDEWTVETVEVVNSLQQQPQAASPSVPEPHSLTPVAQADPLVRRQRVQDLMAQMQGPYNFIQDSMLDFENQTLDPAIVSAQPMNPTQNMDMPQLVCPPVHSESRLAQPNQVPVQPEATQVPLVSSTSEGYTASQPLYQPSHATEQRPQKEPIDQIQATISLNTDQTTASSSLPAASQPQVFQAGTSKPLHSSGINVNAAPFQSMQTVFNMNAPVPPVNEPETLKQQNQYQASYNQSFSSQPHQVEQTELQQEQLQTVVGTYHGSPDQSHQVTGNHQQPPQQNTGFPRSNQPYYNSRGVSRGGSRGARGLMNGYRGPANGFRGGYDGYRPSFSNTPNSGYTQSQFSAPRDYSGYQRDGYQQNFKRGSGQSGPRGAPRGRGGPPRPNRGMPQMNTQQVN

Regarding `C=CC(=O)Nc1ccccc1Nc1nc(Nc2ccc(N3CCN(CCOCCOCCOCCNC(=O)CCCC[C@@H]4SC[C@@H]5NC(=O)N[C@@H]54)CC3)cc2)ncc1Cl`, the outcome in assay [1], in assay [2], in assay [3], in assay [4], in assay [5] and in assay [6] was Active. Besides, the result (in assay [7]; on Plectin (Homo sapiens); in [8]; in [9]; at Caprin-1 (Homo sapiens); in assay [10]) was Active. Also, the outcome in assay [11], in [12], in assay [13], in [14], in assay [15] and in assay [16] was Active.

Turning to `COc1cc(O)c2c(c1)/C=C/C[C@H](O)[C@H](O)C(=O)/C=C\C[C@H](C)OC2=O`, the Activity in [17] is 21%. Besides, the inhibition in assay [18] was -1.7%.

The record behind these values is ChEMBL document CHEMBL4118021, “Studies of TAK1-centered polypharmacology with novel covalent TAK1 inhibitors” (Bioorg Med Chem, 2017).
